ChEMBL document CHEMBL3045462, “Synthesis and fungicidal activity of novel 4,4'-bis(2' '-aryl-5' '-methyl/unsubstituted-4' '-oxo-thiazolidin-3' '-yl) bibenzyl” (2003)

system: Fusarium oxysporum; assay: Growth inhibition of Fusarium oxysporum at 100 ppm after 96 hr by poisoned food technique; format: functional; settings: read-out: GI
Summary of the method: (§1)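 Poisoned food technique in vitro: test compound mixed into Czapek's agar at 1000, 100 or 10 ppm, then Fusarium oxysporum or Penicillium citrinum grown on the medium. Growth inhibition was scored following previously described methods.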

| Compound | inhibition of growth at 100 ppm |
| --- | --- |
| C(=N\c1ccc(CCc2ccc(/N=C/c3ccccc3)cc2)cc1)/c1ccccc1 | 24% |
| COc1ccc(/C=N/c2ccc(CCc3ccc(/N=C/c4ccc(OC)cc4)cc3)cc2)cc1 | 36% |
| Clc1ccc(/C=N/c2ccc(CCc3ccc(/N=C/c4ccc(Cl)cc4)cc3)cc2)cc1 | 47% |
| COc1ccc(/C=N/c2ccc(CCc3ccc(/N=C/c4ccc(OC)c(OC)c4)cc3)cc2)cc1OC | 43% |
| Oc1ccccc1/C=N/c1ccc(CCc2ccc(/N=C/c3ccccc3O)cc2)cc1 | 53% |
| COc1cc(/C=N/c2ccc(CCc3ccc(/N=C/c4ccc(O)c(OC)c4)cc3)cc2)ccc1O | 47% |
| O=C1CS[C@@H](c2ccccc2)N1c1ccc(CCc2ccc(N3C(=O)CS[C@H]3c3ccccc3)cc2)cc1 | 30% |
| COc1ccc([C@@H]2SCC(=O)N2c2ccc(CCc3ccc(N4C(=O)CS[C@H]4c4ccc(OC)cc4)cc3)cc2)cc1 | 50% |
| O=C1CS[C@@H](c2ccc(Cl)cc2)N1c1ccc(CCc2ccc(N3C(=O)CS[C@H]3c3ccc(Cl)cc3)cc2)cc1 | 43% |

system: Penicillium citrinum; assay: Growth inhibition of Penicillium citrinum at 10 ppm after 96 hr by poisoned food technique; format: functional; settings: read-out: GI; summary of the method: as §1

| Compound | inhibition of growth at 10 ppm |
| --- | --- |
| C(=N\c1ccc(CCc2ccc(/N=C/c3ccccc3)cc2)cc1)/c1ccccc1 | 13% |
| COc1ccc(/C=N/c2ccc(CCc3ccc(/N=C/c4ccc(OC)cc4)cc3)cc2)cc1 | 21% |
| Clc1ccc(/C=N/c2ccc(CCc3ccc(/N=C/c4ccc(Cl)cc4)cc3)cc2)cc1 | 15% |
| COc1ccc(/C=N/c2ccc(CCc3ccc(/N=C/c4ccc(OC)c(OC)c4)cc3)cc2)cc1OC | 19% |
| Oc1ccccc1/C=N/c1ccc(CCc2ccc(/N=C/c3ccccc3O)cc2)cc1 | 23% |
| COc1cc(/C=N/c2ccc(CCc3ccc(/N=C/c4ccc(O)c(OC)c4)cc3)cc2)ccc1O | 37% |
| O=C1CS[C@@H](c2ccccc2)N1c1ccc(CCc2ccc(N3C(=O)CS[C@H]3c3ccccc3)cc2)cc1 | 10% |
| COc1ccc([C@@H]2SCC(=O)N2c2ccc(CCc3ccc(N4C(=O)CS[C@H]4c4ccc(OC)cc4)cc3)cc2)cc1 | 17% |
| O=C1CS[C@@H](c2ccc(Cl)cc2)N1c1ccc(CCc2ccc(N3C(=O)CS[C@H]3c3ccc(Cl)cc3)cc2)cc1 | 8% |

system: Penicillium citrinum; assay: Growth inhibition of Penicillium citrinum at 1000 ppm after 96 hr by poisoned food technique; format: functional; settings: read-out: GI; summary of the method: as §1

| Compound | inhibition of growth at 1000 ppm |
| --- | --- |
| C(=N\c1ccc(CCc2ccc(/N=C/c3ccccc3)cc2)cc1)/c1ccccc1 | 56% |
| COc1ccc(/C=N/c2ccc(CCc3ccc(/N=C/c4ccc(OC)cc4)cc3)cc2)cc1 | 58% |
| Clc1ccc(/C=N/c2ccc(CCc3ccc(/N=C/c4ccc(Cl)cc4)cc3)cc2)cc1 | 88% |
| COc1ccc(/C=N/c2ccc(CCc3ccc(/N=C/c4ccc(OC)c(OC)c4)cc3)cc2)cc1OC | 42% |
| Oc1ccccc1/C=N/c1ccc(CCc2ccc(/N=C/c3ccccc3O)cc2)cc1 | 50% |
| COc1cc(/C=N/c2ccc(CCc3ccc(/N=C/c4ccc(O)c(OC)c4)cc3)cc2)ccc1O | 57% |
| O=C1CS[C@@H](c2ccccc2)N1c1ccc(CCc2ccc(N3C(=O)CS[C@H]3c3ccccc3)cc2)cc1 | 51% |
| COc1ccc([C@@H]2SCC(=O)N2c2ccc(CCc3ccc(N4C(=O)CS[C@H]4c4ccc(OC)cc4)cc3)cc2)cc1 | 46% |
| O=C1CS[C@@H](c2ccc(Cl)cc2)N1c1ccc(CCc2ccc(N3C(=O)CS[C@H]3c3ccc(Cl)cc3)cc2)cc1 | 87% |

system: Fusarium oxysporum; assay: Growth inhibition of Fusarium oxysporum at 1000 ppm after 96 hr by poisoned food technique; format: functional; settings: read-out: GI; summary of the method: as §1

| Compound | inhibition of growth at 1000 ppm |
| --- | --- |
| C(=N\c1ccc(CCc2ccc(/N=C/c3ccccc3)cc2)cc1)/c1ccccc1 | 50% |
| COc1ccc(/C=N/c2ccc(CCc3ccc(/N=C/c4ccc(OC)cc4)cc3)cc2)cc1 | 46% |
| Clc1ccc(/C=N/c2ccc(CCc3ccc(/N=C/c4ccc(Cl)cc4)cc3)cc2)cc1 | 83% |
| COc1ccc(/C=N/c2ccc(CCc3ccc(/N=C/c4ccc(OC)c(OC)c4)cc3)cc2)cc1OC | 55% |
| Oc1ccccc1/C=N/c1ccc(CCc2ccc(/N=C/c3ccccc3O)cc2)cc1 | 62% |
| COc1cc(/C=N/c2ccc(CCc3ccc(/N=C/c4ccc(O)c(OC)c4)cc3)cc2)ccc1O | 51% |
| O=C1CS[C@@H](c2ccccc2)N1c1ccc(CCc2ccc(N3C(=O)CS[C@H]3c3ccccc3)cc2)cc1 | 55% |
| COc1ccc([C@@H]2SCC(=O)N2c2ccc(CCc3ccc(N4C(=O)CS[C@H]4c4ccc(OC)cc4)cc3)cc2)cc1 | 61% |
| O=C1CS[C@@H](c2ccc(Cl)cc2)N1c1ccc(CCc2ccc(N3C(=O)CS[C@H]3c3ccc(Cl)cc3)cc2)cc1 | 82% |

system: Fusarium oxysporum; assay: Growth inhibition of Fusarium oxysporum at 10 ppm after 96 hr by poisoned food technique; format: functional; settings: read-out: GI; summary of the method: as §1

| Compound | inhibition of growth at 10 ppm |
| --- | --- |
| C(=N\c1ccc(CCc2ccc(/N=C/c3ccccc3)cc2)cc1)/c1ccccc1 | 9% |
| COc1ccc(/C=N/c2ccc(CCc3ccc(/N=C/c4ccc(OC)cc4)cc3)cc2)cc1 | 29% |
| Clc1ccc(/C=N/c2ccc(CCc3ccc(/N=C/c4ccc(Cl)cc4)cc3)cc2)cc1 | 20% |
| COc1ccc(/C=N/c2ccc(CCc3ccc(/N=C/c4ccc(OC)c(OC)c4)cc3)cc2)cc1OC | 31% |
| Oc1ccccc1/C=N/c1ccc(CCc2ccc(/N=C/c3ccccc3O)cc2)cc1 | 25% |
| COc1cc(/C=N/c2ccc(CCc3ccc(/N=C/c4ccc(O)c(OC)c4)cc3)cc2)ccc1O | 48% |
| O=C1CS[C@@H](c2ccccc2)N1c1ccc(CCc2ccc(N3C(=O)CS[C@H]3c3ccccc3)cc2)cc1 | 12% |
| COc1ccc([C@@H]2SCC(=O)N2c2ccc(CCc3ccc(N4C(=O)CS[C@H]4c4ccc(OC)cc4)cc3)cc2)cc1 | 24% |
| O=C1CS[C@@H](c2ccc(Cl)cc2)N1c1ccc(CCc2ccc(N3C(=O)CS[C@H]3c3ccc(Cl)cc3)cc2)cc1 | 15% |

system: Penicillium citrinum; assay: Growth inhibition of Penicillium citrinum at 100 ppm after 96 hr by poisoned food technique; format: functional; settings: read-out: GI; summary of the method: as §1

| Compound | inhibition of growth at 100 ppm |
| --- | --- |
| C(=N\c1ccc(CCc2ccc(/N=C/c3ccccc3)cc2)cc1)/c1ccccc1 | 20% |
| COc1ccc(/C=N/c2ccc(CCc3ccc(/N=C/c4ccc(OC)cc4)cc3)cc2)cc1 | 44% |
| Clc1ccc(/C=N/c2ccc(CCc3ccc(/N=C/c4ccc(Cl)cc4)cc3)cc2)cc1 | 30% |
| COc1ccc(/C=N/c2ccc(CCc3ccc(/N=C/c4ccc(OC)c(OC)c4)cc3)cc2)cc1OC | 27% |
| Oc1ccccc1/C=N/c1ccc(CCc2ccc(/N=C/c3ccccc3O)cc2)cc1 | 33% |
| COc1cc(/C=N/c2ccc(CCc3ccc(/N=C/c4ccc(O)c(OC)c4)cc3)cc2)ccc1O | 45% |
| O=C1CS[C@@H](c2ccccc2)N1c1ccc(CCc2ccc(N3C(=O)CS[C@H]3c3ccccc3)cc2)cc1 | 20% |
| COc1ccc([C@@H]2SCC(=O)N2c2ccc(CCc3ccc(N4C(=O)CS[C@H]4c4ccc(OC)cc4)cc3)cc2)cc1 | 32% |
| O=C1CS[C@@H](c2ccc(Cl)cc2)N1c1ccc(CCc2ccc(N3C(=O)CS[C@H]3c3ccc(Cl)cc3)cc2)cc1 | 33% |
